# Data as given in ChEMBL document CHEMBL4665726, “Development of a selective HDAC inhibitor aimed at reactivating the HIV latent reservoir” (Bioorg Med Chem Lett, 2020).
# Tests used:
# [1] = molecular target: Histone deacetylase 3 (Homo sapiens, UniProt O15379); assay: Inhibition of HDAC3 (unknown origin)
# [2] = molecular target: T1, Protein deacetylase HDAC6 (Homo sapiens, UniProt Q9UBN7); assay: Inhibition of HDAC6 (unknown origin)
# T1 sequence (Q9UBN7 whole entry): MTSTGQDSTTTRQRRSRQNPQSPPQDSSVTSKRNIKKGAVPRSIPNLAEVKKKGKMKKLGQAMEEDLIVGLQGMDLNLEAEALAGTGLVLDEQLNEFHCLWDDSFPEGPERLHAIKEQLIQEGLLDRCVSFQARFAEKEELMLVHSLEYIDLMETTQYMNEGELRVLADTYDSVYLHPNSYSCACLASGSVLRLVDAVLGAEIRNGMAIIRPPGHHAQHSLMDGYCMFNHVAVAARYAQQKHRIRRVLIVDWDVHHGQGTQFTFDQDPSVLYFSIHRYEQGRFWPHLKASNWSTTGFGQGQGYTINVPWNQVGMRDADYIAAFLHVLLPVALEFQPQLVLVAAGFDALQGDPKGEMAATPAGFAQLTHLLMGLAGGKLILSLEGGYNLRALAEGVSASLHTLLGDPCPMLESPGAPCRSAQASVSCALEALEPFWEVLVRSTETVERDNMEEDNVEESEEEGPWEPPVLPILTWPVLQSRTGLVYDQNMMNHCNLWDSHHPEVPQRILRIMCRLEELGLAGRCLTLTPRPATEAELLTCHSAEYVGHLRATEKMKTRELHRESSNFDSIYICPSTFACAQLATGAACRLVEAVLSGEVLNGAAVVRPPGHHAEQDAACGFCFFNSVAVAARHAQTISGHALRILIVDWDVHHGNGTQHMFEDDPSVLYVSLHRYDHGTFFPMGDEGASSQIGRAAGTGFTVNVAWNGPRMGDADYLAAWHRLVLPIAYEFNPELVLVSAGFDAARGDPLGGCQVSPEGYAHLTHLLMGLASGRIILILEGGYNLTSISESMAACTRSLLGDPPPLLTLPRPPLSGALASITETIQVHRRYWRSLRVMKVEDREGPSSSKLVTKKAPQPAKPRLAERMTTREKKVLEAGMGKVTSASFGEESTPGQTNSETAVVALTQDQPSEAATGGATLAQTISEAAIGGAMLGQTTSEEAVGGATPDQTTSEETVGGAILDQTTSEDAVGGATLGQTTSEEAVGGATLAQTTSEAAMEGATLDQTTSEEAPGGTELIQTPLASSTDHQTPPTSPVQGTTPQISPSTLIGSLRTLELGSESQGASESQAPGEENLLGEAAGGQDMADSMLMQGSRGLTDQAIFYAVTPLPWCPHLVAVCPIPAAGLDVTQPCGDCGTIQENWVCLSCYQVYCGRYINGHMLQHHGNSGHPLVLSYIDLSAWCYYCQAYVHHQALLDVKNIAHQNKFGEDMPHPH
# [3] = molecular target: Histone deacetylase 2 (Homo sapiens, UniProt Q92769); assay: Inhibition of HDAC2 (unknown origin)
# Histone deacetylase 2, sequence (Q92769 whole entry): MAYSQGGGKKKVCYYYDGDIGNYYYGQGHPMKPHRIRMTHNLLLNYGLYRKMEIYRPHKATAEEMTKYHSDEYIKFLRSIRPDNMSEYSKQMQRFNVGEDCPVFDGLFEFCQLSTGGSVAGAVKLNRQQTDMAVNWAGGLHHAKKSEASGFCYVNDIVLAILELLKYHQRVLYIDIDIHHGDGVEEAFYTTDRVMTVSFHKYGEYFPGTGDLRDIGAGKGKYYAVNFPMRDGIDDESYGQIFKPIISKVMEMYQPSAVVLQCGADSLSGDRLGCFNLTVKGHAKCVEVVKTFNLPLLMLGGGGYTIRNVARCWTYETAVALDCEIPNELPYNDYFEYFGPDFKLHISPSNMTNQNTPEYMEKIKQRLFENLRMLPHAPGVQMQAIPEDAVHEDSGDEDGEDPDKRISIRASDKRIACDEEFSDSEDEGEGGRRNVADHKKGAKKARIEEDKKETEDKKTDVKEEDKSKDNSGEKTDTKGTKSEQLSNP
# [4] = molecular target: T2, Histone deacetylase 8 (Homo sapiens, UniProt Q9BY41); assay: Inhibition of HDAC8 (unknown origin)
# T2 sequence (Q9BY41 whole entry): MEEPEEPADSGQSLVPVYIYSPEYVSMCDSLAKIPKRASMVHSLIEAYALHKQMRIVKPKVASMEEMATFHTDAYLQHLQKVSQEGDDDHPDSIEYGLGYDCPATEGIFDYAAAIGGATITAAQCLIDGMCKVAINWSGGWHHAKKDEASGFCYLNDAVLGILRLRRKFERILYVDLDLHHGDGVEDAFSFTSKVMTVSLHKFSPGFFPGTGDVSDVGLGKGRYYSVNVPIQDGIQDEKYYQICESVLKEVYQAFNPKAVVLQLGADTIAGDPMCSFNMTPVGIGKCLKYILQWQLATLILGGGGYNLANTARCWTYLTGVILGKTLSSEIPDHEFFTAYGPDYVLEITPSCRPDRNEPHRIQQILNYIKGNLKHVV
# [5] = molecular target: T3, Class 1 histone deacetylase (Homo sapiens, UniProt Q13547+O15379+Q92769+Q9BY41); assay: Inhibition of Class 1 HDAC in VSV-G-pseudotyped HIV infected human 2C4 cell Jurkat model assessed as reactivation of HIV latency in presence of 0.1% NHS by fluorescent reporter gene assay
# Summary of the method: (§1)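 Latently infected Jurkat 2C4 cells (HIV latency model) were tested for reactivation of silenced provirus in parallel at two normal human serum levels: 0.1% and 5%. The paired runs gauge the potency shift from plasma protein binding.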
# [6] = Unbound clearance in Wistar Han rat at 2 mg/kg, iv or 10 mg/kg, po; assay type: ADME, organism-based; settings: in vivo
# [7] = Half life in Wistar Han rat at 2 mg/kg, iv or 10 mg/kg, po; assay type: ADME, organism-based; settings: in vivo
# [8] = molecular target: Histone deacetylase 1 (Homo sapiens, UniProt Q13547); assay: Inhibition of HDAC1 (unknown origin)
# Histone deacetylase 1, sequence (Q13547 whole entry): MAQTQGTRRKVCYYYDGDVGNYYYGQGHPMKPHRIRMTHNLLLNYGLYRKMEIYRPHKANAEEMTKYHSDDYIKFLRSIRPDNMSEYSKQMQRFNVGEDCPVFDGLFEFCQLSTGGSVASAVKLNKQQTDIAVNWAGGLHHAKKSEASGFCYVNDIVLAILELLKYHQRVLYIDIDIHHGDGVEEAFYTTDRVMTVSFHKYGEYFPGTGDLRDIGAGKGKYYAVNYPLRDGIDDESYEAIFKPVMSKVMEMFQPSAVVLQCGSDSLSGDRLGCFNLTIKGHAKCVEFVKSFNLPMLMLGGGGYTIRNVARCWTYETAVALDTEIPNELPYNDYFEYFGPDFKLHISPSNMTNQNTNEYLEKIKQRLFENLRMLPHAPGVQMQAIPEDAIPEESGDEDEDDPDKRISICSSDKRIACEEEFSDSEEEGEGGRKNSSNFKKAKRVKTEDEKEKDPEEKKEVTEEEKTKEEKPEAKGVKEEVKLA
# [9] = Unbound volume of distribution in Wistar Han rat at 2 mg/kg, iv or 10 mg/kg, po; assay type: ADME, organism-based; settings: in vivo
# [10] = Apparent permeability of the compound; assay type: ADME; settings: not told
# [11] = Oral bioavailability in Wistar Han rat at 10 mg/kg; assay type: ADME, organism-based; settings: in vivo
# [12] = molecular target: T3, Class 1 histone deacetylase; assay: Inhibition of Class 1 HDAC in VSV-G-pseudotyped HIV infected human 2C4 cell Jurkat model assessed as reactivation of HIV latency in presence of 5% NHS by fluorescent reporter gene assay; summary of the method: as §1
# Histone deacetylase 3, sequence (O15379 whole entry): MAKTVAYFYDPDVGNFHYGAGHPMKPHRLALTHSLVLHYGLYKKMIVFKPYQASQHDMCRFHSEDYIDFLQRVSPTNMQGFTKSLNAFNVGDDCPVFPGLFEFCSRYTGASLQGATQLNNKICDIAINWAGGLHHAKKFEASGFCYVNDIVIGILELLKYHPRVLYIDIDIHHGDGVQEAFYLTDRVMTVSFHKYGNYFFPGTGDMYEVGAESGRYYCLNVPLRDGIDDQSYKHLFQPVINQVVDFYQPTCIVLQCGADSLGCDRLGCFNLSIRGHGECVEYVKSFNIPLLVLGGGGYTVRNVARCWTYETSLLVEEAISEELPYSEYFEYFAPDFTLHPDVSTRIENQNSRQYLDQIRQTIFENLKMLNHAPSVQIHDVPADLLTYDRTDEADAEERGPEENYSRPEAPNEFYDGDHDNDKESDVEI
smiles,measurement,setting,value
CCC(=O)CCCCC[C@H](NC(=O)C1CN(C)C1)c1[nH]c(-c2ccccc2)nc1C(N)=O,IC50,[1],2.5 nM
same,IC50,[2],9830 nM
same,IC50,[3],18.1 nM
same,IC50,[4],5420 nM
same,EC50,[5],294 nM
same,CL free,[6],166 mL/min/kg
same,half-life,[7],6.4 h
same,IC50,[8],1.9 nM
same,Vdu,[9],45 L/kg
same,Papp,[10],1.1 ×10⁻⁶ cm/s
same,bioavailability,[11],0%
same,EC50,[12],269 nM
